Laboratory results reported in ChEMBL document CHEMBL1126168, “Benzazepinone calcium channel blockers. 3. Synthesis and structure-activity studies of 3-alkylbenzazepinones” (J Med Chem, 1992).

species: Cavia porcellus; test: (§1) In vitro inhibition [3H]diltiazem binding to calcium channels in isolated guinea pig skeletal muscle microsomal preparations; assay type: microsomes; conditions: Muscle tissue, Microsome, concentration not given here

Row | Compound | inhibition [%]
1 | COc1ccc([C@@H]2Cc3c(cccc3C(F)(F)F)N(CCN(C)C)C(=O)[C@@H]2C)cc1 | 90

tested on: not listed separately; test: In vivo evaluation for the percentage decrease in blood pressure at 45 umol/kg administered through oral route in spontaneously hypertensive rats and observed for 6-12 h; conditions: not given

Row | Compound | Decrease [%]
2 | CCC[C@H]1C(=O)N(CCN(C)C)c2ccccc2C[C@H]1c1ccc(OC)cc1.Cl | 11
3 | CC[C@H]1C(=O)N(CCN(C)C)c2cccc(C(F)(F)F)c2C[C@H]1c1ccc(OC)cc1.Cl | 19
4 | CCC[C@H]1C(=O)N(CCN(C)C)c2ccc(C(F)(F)F)cc2C[C@H]1c1ccc(OC)cc1.Cl | 5
5 | COc1ccc([C@@H]2Cc3c(ccc(Br)c3OC)N(CCN(C)C)C(=O)[C@@H]2C)cc1.Cl | 12
6 | C=CC[C@H]1C(=O)N(CCN(C)C)c2ccc(C(F)(F)F)cc2C[C@H]1c1ccc(OC)cc1.Cl | 28
7 | C=CCC1C(=O)N(CCN(C)C)c2cccc(C(F)(F)F)c2CC1c1ccc(OC)cc1.Cl (centres undefined) | 27
8 | COc1ccc([C@@H]2Sc3cc(Cl)ccc3N(CCN(C)C)C(=O)[C@@H]2OC(C)=O)cc1 [CLENTIAZEM] | 16
9 | COc1ccc([C@@H]2Cc3ccccc3N(CCN(C)C)C(=O)[C@@H]2C)cc1.Cl | 4
10 | COc1ccc([C@@H]2Cc3c(cccc3C(F)(F)F)N(CCN(C)C)C(=O)[C@H]2C)cc1 | 23
11 | COc1ccc([C@@H]2Cc3c(cccc3C(F)(F)F)N(CCN(C)C)C(=O)[C@@H]2Cc2ccccc2)cc1 | 8
12 | COc1ccc([C@@H]2Cc3cc(C(F)(F)F)ccc3N(CCN(C)C)C(=O)[C@@H]2C)cc1.Cl | 23
13 | CCC[C@H]1C(=O)N(CCN(C)C)c2cccc(C(F)(F)F)c2C[C@H]1c1ccc(OC)cc1.Cl | 19
14 | C=CC[C@H]1C(=O)N(CCN(C)C)c2cccc(C(F)(F)F)c2C[C@H]1c1ccc(OC)cc1.Cl (relative stereo) | 32
15 | C=CC[C@H]1C(=O)N(CCN(C)C)c2ccc(Cl)cc2C[C@H]1c1ccc(OC)cc1 | 23
16 | COc1ccc([C@@H]2Cc3c(OC)cccc3N(CCN(C)C)C(=O)[C@@H]2C)cc1.Cl | 10
17 | COc1ccc([C@@H]2Cc3c(ccc(SC)c3OC)N(CCN(C)C)C(=O)[C@@H]2C)cc1.Cl | 15
18 | CC[C@H]1C(=O)N(CCN(C)C)c2ccc(Cl)cc2C[C@H]1c1ccc(OC)cc1 | 22
19 | COc1ccc([C@@H]2Cc3c(cccc3C(F)(F)F)N(CCN(C)C)C(=O)[C@@H]2OC(C)=O)cc1 | 12
20 | C=CC[C@H]1C(=O)N(CCN(C)C)c2ccccc2C[C@H]1c1ccc(OC)cc1.Cl | 23
21 | COc1ccc([C@@H]2Cc3cc(Cl)ccc3N(CCN(C)C)C(=O)[C@@H]2C)cc1 | 13
22 | COc1ccc([C@@H]2Cc3c(cccc3C(F)(F)F)N(CCN(C)C)C(=O)[C@@H]2C)cc1 | 22
23 | CC[C@H]1C(=O)N(CCN(C)C)c2cccc(Cl)c2C[C@H]1c1ccc(OC)cc1 | 18
24 | COc1ccc([C@@H]2Cc3c(cccc3C(F)(F)F)N(CCN(C)C)C(=O)[C@H]2C)cc1.Cl | 9

tested on: not listed separately; test: In vivo evaluation for the percentage decrease in blood pressure at 45 umol/kg administered through oral route in spontaneously hypertensive rats and observed for 12-18 h; conditions: not given

Row | Compound | Decrease [%]
25 | C=CC[C@H]1C(=O)N(CCN(C)C)c2ccc(C(F)(F)F)cc2C[C@H]1c1ccc(OC)cc1.Cl | 30
26 | C=CCC1C(=O)N(CCN(C)C)c2cccc(C(F)(F)F)c2CC1c1ccc(OC)cc1.Cl (centres undefined) | 29
27 | COc1ccc([C@@H]2Sc3cc(Cl)ccc3N(CCN(C)C)C(=O)[C@@H]2OC(C)=O)cc1 [CLENTIAZEM] | 22
28 | COc1ccc([C@@H]2Cc3c(cccc3C(F)(F)F)N(CCN(C)C)C(=O)[C@H]2C)cc1 | 17
29 | CCC[C@H]1C(=O)N(CCN(C)C)c2cccc(C(F)(F)F)c2C[C@H]1c1ccc(OC)cc1.Cl | 24
30 | COc1ccc([C@@H]2Cc3c(cccc3C(F)(F)F)N(CCN(C)C)C(=O)[C@@H]2OC(C)=O)cc1 | 12
31 | CC[C@H]1C(=O)N(CCN(C)C)c2cccc(Cl)c2C[C@H]1c1ccc(OC)cc1 | 7

tested on: not listed separately; test: In vivo evaluation for the percentage decrease in blood pressure at 135 umol/kg administered through oral route in spontaneously hypertensive rats and observed for 12-18 h; assay type: functional, Rattus norvegicus; conditions: not given
Outline: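 Spontaneously hypertensive rats, n = 5, dosed orally at 135 μmol/kg; blood pressure followed and reported as percent decrease over the 0-6, 6-12 and 12-18 h intervals after dosing.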

Row | Compound | Decrease [%]
32 | CCC[C@H]1C(=O)N(CCN(C)C)c2ccccc2C[C@H]1c1ccc(OC)cc1.Cl | 12
33 | CC[C@H]1C(=O)N(CCN(C)C)c2cccc(C(F)(F)F)c2C[C@H]1c1ccc(OC)cc1.Cl | 15
34 | CCC[C@H]1C(=O)N(CCN(C)C)c2ccc(C(F)(F)F)cc2C[C@H]1c1ccc(OC)cc1.Cl | 8
35 | COc1ccc([C@@H]2Cc3c(ccc(Br)c3OC)N(CCN(C)C)C(=O)[C@@H]2C)cc1.Cl | 14
36 | COc1ccc([C@@H]2Cc3ccccc3N(CCN(C)C)C(=O)[C@@H]2C)cc1.Cl | 8
37 | COc1ccc([C@@H]2Cc3c(cccc3C(F)(F)F)N(CCN(C)C)C(=O)[C@@H]2Cc2ccccc2)cc1 | 6
38 | COc1ccc([C@@H]2Cc3cc(C(F)(F)F)ccc3N(CCN(C)C)C(=O)[C@@H]2C)cc1.Cl | 25
39 | C=CC[C@H]1C(=O)N(CCN(C)C)c2cccc(C(F)(F)F)c2C[C@H]1c1ccc(OC)cc1.Cl (relative stereo) | 27
40 | C=CC[C@H]1C(=O)N(CCN(C)C)c2ccc(Cl)cc2C[C@H]1c1ccc(OC)cc1 | 25
41 | COc1ccc([C@@H]2Cc3c(OC)cccc3N(CCN(C)C)C(=O)[C@@H]2C)cc1.Cl | 8
42 | COc1ccc([C@@H]2Cc3c(ccc(SC)c3OC)N(CCN(C)C)C(=O)[C@@H]2C)cc1.Cl | 14
43 | CC[C@H]1C(=O)N(CCN(C)C)c2ccc(Cl)cc2C[C@H]1c1ccc(OC)cc1 | 21
44 | C=CC[C@H]1C(=O)N(CCN(C)C)c2ccccc2C[C@H]1c1ccc(OC)cc1.Cl | 18
45 | COc1ccc([C@@H]2Cc3cc(Cl)ccc3N(CCN(C)C)C(=O)[C@@H]2C)cc1 | 11
46 | COc1ccc([C@@H]2Cc3c(cccc3C(F)(F)F)N(CCN(C)C)C(=O)[C@@H]2C)cc1 | 22
47 | COc1ccc([C@@H]2Cc3c(cccc3C(F)(F)F)N(CCN(C)C)C(=O)[C@H]2C)cc1.Cl | 8

tested on: not listed separately; test: In vivo evaluation for the percentage decrease in blood pressure at 45 umol/kg administered through oral route in spontaneously hypertensive rats and observed for 0-6 h; conditions: not given

Row | Compound | Decrease [%]
48 | CCC[C@H]1C(=O)N(CCN(C)C)c2ccccc2C[C@H]1c1ccc(OC)cc1.Cl | 10
49 | CC[C@H]1C(=O)N(CCN(C)C)c2cccc(C(F)(F)F)c2C[C@H]1c1ccc(OC)cc1.Cl | 24
50 | CCC[C@H]1C(=O)N(CCN(C)C)c2ccc(C(F)(F)F)cc2C[C@H]1c1ccc(OC)cc1.Cl | 6
51 | COc1ccc([C@@H]2Cc3c(ccc(Br)c3OC)N(CCN(C)C)C(=O)[C@@H]2C)cc1.Cl | 9
52 | C=CC[C@H]1C(=O)N(CCN(C)C)c2ccc(C(F)(F)F)cc2C[C@H]1c1ccc(OC)cc1.Cl | 23
53 | C=CCC1C(=O)N(CCN(C)C)c2cccc(C(F)(F)F)c2CC1c1ccc(OC)cc1.Cl (centres undefined) | 24
54 | COc1ccc([C@@H]2Sc3cc(Cl)ccc3N(CCN(C)C)C(=O)[C@@H]2OC(C)=O)cc1 [CLENTIAZEM] | 29
55 | COc1ccc([C@@H]2Cc3ccccc3N(CCN(C)C)C(=O)[C@@H]2C)cc1.Cl | 6
56 | COc1ccc([C@@H]2Cc3c(cccc3C(F)(F)F)N(CCN(C)C)C(=O)[C@H]2C)cc1 | 24
57 | COc1ccc([C@@H]2Cc3c(cccc3C(F)(F)F)N(CCN(C)C)C(=O)[C@@H]2Cc2ccccc2)cc1 | 14
58 | COc1ccc([C@@H]2Cc3cc(C(F)(F)F)ccc3N(CCN(C)C)C(=O)[C@@H]2C)cc1.Cl | 23
59 | CCC[C@H]1C(=O)N(CCN(C)C)c2cccc(C(F)(F)F)c2C[C@H]1c1ccc(OC)cc1.Cl | 14
60 | C=CC[C@H]1C(=O)N(CCN(C)C)c2cccc(C(F)(F)F)c2C[C@H]1c1ccc(OC)cc1.Cl (relative stereo) | 33
61 | C=CC[C@H]1C(=O)N(CCN(C)C)c2ccc(Cl)cc2C[C@H]1c1ccc(OC)cc1 | 23
62 | COc1ccc([C@@H]2Cc3c(OC)cccc3N(CCN(C)C)C(=O)[C@@H]2C)cc1.Cl | 7
63 | COc1ccc([C@@H]2Cc3c(ccc(SC)c3OC)N(CCN(C)C)C(=O)[C@@H]2C)cc1.Cl | 18
64 | CC[C@H]1C(=O)N(CCN(C)C)c2ccc(Cl)cc2C[C@H]1c1ccc(OC)cc1 | 20
65 | COc1ccc([C@@H]2Cc3c(cccc3C(F)(F)F)N(CCN(C)C)C(=O)[C@@H]2OC(C)=O)cc1 | 17
66 | C=CC[C@H]1C(=O)N(CCN(C)C)c2ccccc2C[C@H]1c1ccc(OC)cc1.Cl | 25
67 | COc1ccc([C@@H]2Cc3cc(Cl)ccc3N(CCN(C)C)C(=O)[C@@H]2C)cc1 | 12
68 | COc1ccc([C@@H]2Cc3c(cccc3C(F)(F)F)N(CCN(C)C)C(=O)[C@@H]2C)cc1 | 28
69 | CC[C@H]1C(=O)N(CCN(C)C)c2cccc(Cl)c2C[C@H]1c1ccc(OC)cc1 | 14
70 | COc1ccc([C@@H]2Cc3c(cccc3C(F)(F)F)N(CCN(C)C)C(=O)[C@H]2C)cc1.Cl | 12

species: Oryctolagus cuniculus; test: In vitro evaluation for the vasorelaxant effects in circumferential strips of potassium-depolarized rabbit aorta. (IC50 in rabbit aorta strips contracted with KCl); assay type: functional; conditions: not given

Row | Compound | IC50 [µM]
71 | CCC[C@H]1C(=O)N(CCN(C)C)c2ccc(C(F)(F)F)cc2C[C@H]1c1ccc(OC)cc1.Cl | 1.2
72 | COc1ccc([C@@H]2Cc3c(ccc(Br)c3OC)N(CCN(C)C)C(=O)[C@@H]2C)cc1.Cl | 0.09
73 | C=CC[C@H]1C(=O)N(CCN(C)C)c2ccc(C(F)(F)F)cc2C[C@H]1c1ccc(OC)cc1.Cl | 0.24
74 | C=CCC1C(=O)N(CCN(C)C)c2cccc(C(F)(F)F)c2CC1c1ccc(OC)cc1.Cl (centres undefined) | 0.1
75 | COc1ccc([C@@H]2Sc3cc(Cl)ccc3N(CCN(C)C)C(=O)[C@@H]2OC(C)=O)cc1 [CLENTIAZEM] | 0.1
76 | COc1ccc([C@@H]2Cc3ccccc3N(CCN(C)C)C(=O)[C@@H]2C)cc1.Cl | 1.1
77 | COc1ccc([C@@H]2Cc3cc(C(F)(F)F)ccc3N(CCN(C)C)C(=O)[C@@H]2C)cc1.Cl | 1.23
78 | C=CC[C@H]1C(=O)N(CCN(C)C)c2cccc(C(F)(F)F)c2C[C@H]1c1ccc(OC)cc1.Cl (relative stereo) | 0.077
79 | C=CC[C@H]1C(=O)N(CCN(C)C)c2ccc(Cl)cc2C[C@H]1c1ccc(OC)cc1 | 0.16
80 | COc1ccc([C@@H]2Cc3c(ccc(SC)c3OC)N(CCN(C)C)C(=O)[C@@H]2C)cc1.Cl | 0.07
81 | CC[C@H]1C(=O)N(CCN(C)C)c2ccc(Cl)cc2C[C@H]1c1ccc(OC)cc1 | 0.28
82 | COc1ccc([C@@H]2Cc3cc(Cl)ccc3N(CCN(C)C)C(=O)[C@@H]2C)cc1 | 0.15
83 | COc1ccc([C@@H]2Cc3c(cccc3C(F)(F)F)N(CCN(C)C)C(=O)[C@@H]2C)cc1 | 0.08
84 | CC[C@H]1C(=O)N(CCN(C)C)c2cccc(Cl)c2C[C@H]1c1ccc(OC)cc1 | 0.08

tested on: not listed separately; test: as §1; assay type: microsomes, Cavia porcellus, Muscle tissue, Microsome; conditions: not given

Row | Compound | Kd [µM]
85 | CCC[C@H]1C(=O)N(CCN(C)C)c2ccccc2C[C@H]1c1ccc(OC)cc1.Cl | 0.25
86 | COc1ccc([C@@H]2Cc3c(ccc(Br)c3OC)N(CCN(C)C)C(=O)[C@@H]2C)cc1.Cl | 0.12
87 | C=CC[C@H]1C(=O)N(CCN(C)C)c2ccc(Cl)cc2C[C@H]1c1ccc(OC)cc1 | 5.04
88 | COc1ccc([C@@H]2Cc3c(OC)cccc3N(CCN(C)C)C(=O)[C@@H]2C)cc1.Cl | 0.4
89 | COc1ccc([C@@H]2Cc3cc(Cl)ccc3N(CCN(C)C)C(=O)[C@@H]2C)cc1 | 0.67
